The source of these data is ChEMBL document CHEMBL1629427, “Synthesis and structure-activity relationship of 3-O-acylated (-)-epigallocatechins as 5α-reductase inhibitors” (Eur J Med Chem, 2010).

The source made the active and inactive calls. No cut-off for these calls is given here.

Molecular target in one assay: not listed separately
The assay can be described thus: Inhibition of rat liver microsomal Steroid 5-alpha-reductase after 30 mins by scintillation counting.
Details: not given
In a few lines:
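Rat liver microsomes containing both type 1 and type 2 5α-reductase. [³H]T and [³H]DHT spots were separated by TLC, cut out and extracted with ethyl acetate, then counted by liquid scintillation.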
For orientation: Liver microsomes are a subcellular fraction often used to study metabolism.
`CC(C)(C)C1CCC(C(=O)O[C@@H]2Cc3c(O)cc(O)cc3O[C@@H]2c2cc(O)c(O)c(O)c2)CC1` (some centres not stated): the IC50 was determined as 1190 nM.

As to `O=C(O[C@@H]1Cc2c(O)cc(O)cc2O[C@@H]1c1cc(O)c(O)c(O)c1)c1ccc(Cl)cc1`, the half-inhibitory concentration (IC50) is 1600 nM.

As for `Cc1ccc(C(=O)O[C@@H]2Cc3c(O)cc(O)cc3O[C@@H]2c2cc(O)c(O)c(O)c2)cc1`, 1320 nM corresponded to half-maximal inhibition (IC50).

In the case of `CC/C=C\C/C=C\C/C=C\CCCCCCCC(=O)O[C@@H]1Cc2c(O)cc(O)cc2O[C@@H]1c1cc(O)c(O)c(O)c1`, the IC50 worked out at 780 nM.

Turning to `CCCCCCCCCCCCCC(=O)O[C@@H]1Cc2c(O)cc(O)cc2O[C@@H]1c1cc(O)c(O)c(O)c1`, inhibition was half-maximal at 600 nM (IC50).

With `CCCCCCCC/C=C\CCCCCCCC(=O)O[C@@H]1Cc2c(O)cc(O)cc2O[C@@H]1c1cc(O)c(O)c(O)c1`, inhibition was half-maximal at 740 nM (IC50).

Compound `CCCCCCC/C=C/C(=O)O[C@@H]1Cc2c(O)cc(O)cc2O[C@@H]1c1cc(O)c(O)c(O)c1` returned an IC50 of 2470 nM.

`CC1=C(/C=C/C(C)=C/C=C/C(C)=C/C(=O)O[C@@H]2Cc3c(O)cc(O)cc3O[C@@H]2c2cc(O)c(O)c(O)c2)C(C)(C)CCC1` registered an IC50 of 760 nM.

`O=C(O[C@@H]1Cc2c(O)cc(O)cc2O[C@@H]1c1cc(O)c(O)c(O)c1)c1cc(O)c(O)c(O)c1` [EPIGALOCATECHIN GALLATE]: the 50% inhibitory concentration (IC50) stood at 6290 nM.

Regarding `CC(C)=CCC/C(C)=C/C(=O)O[C@@H]1Cc2c(O)cc(O)cc2O[C@@H]1c1cc(O)c(O)c(O)c1`, the 50% inhibitory concentration (IC50) was determined as 2240 nM.

`CCCCCC/C=C\CCCCCCCC(=O)O[C@@H]1Cc2c(O)cc(O)cc2O[C@@H]1c1cc(O)c(O)c(O)c1` registered a 50% inhibitory concentration (IC50) of 480 nM.

For `CCCCCCCCCCCC(=O)O[C@@H]1Cc2c(O)cc(O)cc2O[C@@H]1c1cc(O)c(O)c(O)c1`, the midpoint of inhibition, the IC50, lay at 770 nM.

Turning to `CCCCCCCCCCCCCCCC(=O)O[C@@H]1Cc2c(O)cc(O)cc2O[C@@H]1c1cc(O)c(O)c(O)c1`, it took 530 nM to reach half-maximal inhibition (IC50).

`CCCCCCCCCCCCCCCCCC(=O)O[C@@H]1Cc2c(O)cc(O)cc2O[C@@H]1c1cc(O)c(O)c(O)c1` returned an IC50 of 730 nM.

The compound `CCCCCCCCCC(=O)O[C@@H]1Cc2c(O)cc(O)cc2O[C@@H]1c1cc(O)c(O)c(O)c1` displayed an IC50 of 2940 nM.

The species named for the next assay is Rattus norvegicus. The assay can be described thus: Inhibition of rat liver microsomal Steroid 5-alpha-reductase at 5 uM after 30 mins by scintillation counting.
Details: not given
Summed up:
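Rat liver microsomal 5α-reductase (types 1 and 2) was incubated with 35 nM [³H]testosterone, 1.0 mM NADPH, 1 mM DTT and 40 mM potassium phosphate pH 6.5. Steroids were separated by TLC and the spots extracted with ethyl acetate for scintillation counting. Percent inhibition was taken at a single fixed test concentration.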
`CCCCCCCC(=O)O[C@@H]1Cc2c(O)cc(O)cc2O[C@@H]1c1cc(O)c(O)c(O)c1` displayed an inhibition of 49.3%.

Compound `CCCCCCCCCCCCCCCCCCCC(=O)O[C@@H]1Cc2c(O)cc(O)cc2O[C@@H]1c1cc(O)c(O)c(O)c1` yielded an inhibition of 47.9%.

Turning to `COc1cc(OC)c2c(c1)O[C@H](c1cc(OC)c(OC)c(OC)c1)[C@H](OC(=O)c1cc(OC)c(OC)c(OC)c1)C2`, the inhibition was 8.4%.

As for `Cc1ccc(NC(=O)O[C@@H]2Cc3c(O)cc(O)cc3O[C@@H]2c2cc(O)c(O)c(O)c2)cc1`, the inhibition worked out at 0.8%.

With `CCCCCCCCCCCCCCCCCCCCCC(=O)O[C@@H]1Cc2c(O)cc(O)cc2O[C@@H]1c1cc(O)c(O)c(O)c1`, the inhibition was 28.3%.

`CCCC(=O)O[C@@H]1Cc2c(O)cc(O)cc2O[C@@H]1c1cc(O)c(O)c(O)c1` yielded an inhibition of 35%.

In the case of `O=C(Nc1ccc(Cl)cc1)O[C@@H]1Cc2c(O)cc(O)cc2O[C@@H]1c1cc(O)c(O)c(O)c1`, the inhibition was determined as 19.1%.

Regarding `C#CCCCC(=O)O[C@@H]1Cc2c(O)cc(O)cc2O[C@@H]1c1cc(O)c(O)c(O)c1`, the inhibition amounted to 48.8%.

The compound `CC(=O)O[C@@H]1Cc2c(O)cc(O)cc2O[C@@H]1c1cc(O)c(O)c(O)c1` had an inhibition of 3%.

Take `CC(C)=CC(=O)O[C@@H]1Cc2c(O)cc(O)cc2O[C@@H]1c1cc(O)c(O)c(O)c1`: the inhibition worked out at 36%.

`O=C(Nc1ccc2ccccc2c1)O[C@@H]1Cc2c(O)cc(O)cc2O[C@@H]1c1cc(O)c(O)c(O)c1` yielded an inhibition of 28.7%.

For the compound `C/C=C(\C)C(=O)O[C@@H]1Cc2c(O)cc(O)cc2O[C@@H]1c1cc(O)c(O)c(O)c1`, the inhibition came to 29.1%.

Turning to `CC(=O)Oc1cc(OC(C)=O)c2c(c1)O[C@H](c1cc(OC(C)=O)c(OC(C)=O)c(OC(C)=O)c1)[C@H](OC(=O)c1cc(OC(C)=O)c(OC(C)=O)c(OC(C)=O)c1)C2`, the inhibition is 0.5%.

Compound `CCCCCC(=O)O[C@@H]1Cc2c(O)cc(O)cc2O[C@@H]1c1cc(O)c(O)c(O)c1` displayed an inhibition of 46%.

The next assay has as its system PC-3. The assay can be described thus: Anticancer activity against human PC3 cells xenografted in sc dosed SCID mouse assessed as inhibition of tumor growth at 20 mg/kg, ip qd for 14 days. Type of assay: functional.
Details: not given
Summed up:
(§1)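 PC-3 xenografts in SCID mice; calipers tracked tumor volume once palpable, and dosing began at an average volume of ~50–100 mm³. Groups of 5 mice received one intraperitoneal dose daily for 14 days, formulated in 15% PEG 400, 5% EtOH and 80% H₂O, alongside a vehicle-only group. Tumor size and body weight were recorded every two days for 28 days; tumor size given as mean ± S.E.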
On the technique in general: In xenograft studies the graft and the host belong to different species.
Consider `O=C(O[C@@H]1Cc2c(O)cc(O)cc2O[C@@H]1c1cc(O)c(O)c(O)c1)c1cc(O)c(O)c(O)c1` [EPIGALOCATECHIN GALLATE], for which the inhibition entry was “inactive”.

The assay is the same for the next values; noted with them: PC-3, sc, 336 h, route subcutaneous.
Take `CCCCCC/C=C\CCCCCCCC(=O)O[C@@H]1Cc2c(O)cc(O)cc2O[C@@H]1c1cc(O)c(O)c(O)c1`: the inhibition in vivo at 20 mg/kg was determined as 38%.

In the next assay the test system is PC-3. Kind of assay: Anticancer activity against human PC3 cells xenografted in sc dosed SCID mouse assessed as inhibition of tumor growth at 80 mg/kg, ip qd for 14 days. Type of assay: functional. To be noted: PC-3, sc, 336 h. Summed up: as §1
On to `O=C(O[C@@H]1Cc2c(O)cc(O)cc2O[C@@H]1c1cc(O)c(O)c(O)c1)c1cc(O)c(O)c(O)c1` [EPIGALOCATECHIN GALLATE], for which the inhibition in vivo at 80 mg/kg is 32%.

One may read the IC50 as the concentration that gives 50% inhibition. In general, inhibition refers to how much of the control response was suppressed. What is called inhibition in vivo is the change of the read-out against control, counted positive when it falls.
